Data set [1] in a line: Half life in dog. The note with it: in vivo. It counts as ADME, organism-based, Canis lupus familiaris.
For data set [2], the system named is Plasma. In words: Metabolic stability in human plasma. It counts as ADME, cell-free.
A short description of data set [3]: Clearance in iv dosed rat. It is filed as ADME, organism-based. The following applies: in vivo.
The nature of data set [4]: Volume of distribution at steady state in rat. The note with it: in vivo, read-out: Vdss. It is filed as ADME, organism-based.
A short description of data set [5]: Half life in rat. The following applies: in vivo. It is filed as ADME, organism-based.
The target in data set [6] is T1, Protein deacetylase HDAC6 (Homo sapiens, UniProt Q9UBN7).
T1 sequence (Q9UBN7 whole entry): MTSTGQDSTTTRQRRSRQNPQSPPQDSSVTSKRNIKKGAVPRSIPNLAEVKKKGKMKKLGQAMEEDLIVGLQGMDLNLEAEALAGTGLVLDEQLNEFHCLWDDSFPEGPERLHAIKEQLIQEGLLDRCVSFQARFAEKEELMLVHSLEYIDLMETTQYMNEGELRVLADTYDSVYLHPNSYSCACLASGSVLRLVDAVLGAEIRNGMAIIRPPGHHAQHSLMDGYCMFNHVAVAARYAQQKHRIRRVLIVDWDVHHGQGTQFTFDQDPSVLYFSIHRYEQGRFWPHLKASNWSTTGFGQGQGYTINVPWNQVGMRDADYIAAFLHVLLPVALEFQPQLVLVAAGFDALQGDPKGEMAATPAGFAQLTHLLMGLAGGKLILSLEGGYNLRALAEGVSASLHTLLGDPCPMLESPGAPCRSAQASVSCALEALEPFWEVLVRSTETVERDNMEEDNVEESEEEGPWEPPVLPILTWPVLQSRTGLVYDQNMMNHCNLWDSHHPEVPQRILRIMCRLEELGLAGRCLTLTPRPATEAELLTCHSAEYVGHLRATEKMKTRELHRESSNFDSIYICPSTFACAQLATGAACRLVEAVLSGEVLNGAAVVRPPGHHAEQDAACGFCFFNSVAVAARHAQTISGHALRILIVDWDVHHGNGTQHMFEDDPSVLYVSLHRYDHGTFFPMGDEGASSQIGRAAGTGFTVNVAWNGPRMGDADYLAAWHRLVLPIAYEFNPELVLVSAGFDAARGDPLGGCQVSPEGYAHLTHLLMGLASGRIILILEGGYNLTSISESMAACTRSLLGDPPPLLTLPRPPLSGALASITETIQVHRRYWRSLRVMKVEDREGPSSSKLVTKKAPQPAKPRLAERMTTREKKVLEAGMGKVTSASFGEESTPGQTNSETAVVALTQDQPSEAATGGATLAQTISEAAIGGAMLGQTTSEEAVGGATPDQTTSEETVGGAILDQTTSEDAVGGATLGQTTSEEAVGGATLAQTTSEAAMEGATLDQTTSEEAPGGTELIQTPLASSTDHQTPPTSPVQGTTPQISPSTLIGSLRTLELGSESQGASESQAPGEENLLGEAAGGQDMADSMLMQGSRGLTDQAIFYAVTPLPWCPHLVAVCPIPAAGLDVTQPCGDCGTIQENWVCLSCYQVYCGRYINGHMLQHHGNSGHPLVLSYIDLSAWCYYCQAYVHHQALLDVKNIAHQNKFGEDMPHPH
In words: Inhibition of human recombinant His-tagged HDAC6 expressed in baculovirus. A digest of the protocol: (§1)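 Enzyme preincubated with inhibitor 10 min at ambient temperature in 25 mM Hepes pH 8.0, 137 mM NaCl, 1 mM MgCl₂, 2.7 mM KCl. Coumarin-labeled acetyl-lysine substrate then added, incubated at 37 °C. Quenched with trypsin (1 mg/mL final) and TSA (1 μM final). Fluorescence read; IC50 from dose–response curves. Values are means of at least two experiments.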

Data set [7] is described as follows: Oral bioavailability in rat. It is filed as ADME, organism-based. The note with it: in vivo.
The target in data set [8] is Histone deacetylase. In words: Inhibition of HDAC in HEK293T cells by whole cell assay. It counts as cell-based, Homo sapiens. The following applies: hek-293t. The method, boiled down:
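Cultured 293T cells exposed to inhibitors for 16 h, then given the membrane-permeable substrate Boc-Ac-Lys-AMC for 90 min at 37 °C. Quenched with trypsin (1 mg/mL final) and TSA, then lysed in 1% NP-40. Fluorescence read at Ex 360/Em 470 nm; IC50 reported. Values are means of at least two experiments.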

Data set [9] in a line: Bioavailability in dog. It is filed as ADME, organism-based, Canis lupus familiaris. The note with it: in vivo.
For data set [10], the target named is Histone deacetylase 1 (Homo sapiens, UniProt Q13547). In words: Inhibition of human recombinant FLAG-tagged HDAC1 expressed in baculovirus. The method, boiled down: as §1
Data set [11] deals with Plasma. In words: Metabolic stability in rat plasma. It counts as ADME, cell-free.
Data set [12] in a line: Clearance in dog. It is filed as ADME, organism-based, Canis lupus familiaris. The following applies: in vivo.

The values below come from ChEMBL document CHEMBL1153367, “Synthesis and evaluation of lysine derived sulfamides as histone deacetylase inhibitors” (Bioorg Med Chem Lett, 2009).

Histone deacetylase 1, sequence (Q13547 whole entry): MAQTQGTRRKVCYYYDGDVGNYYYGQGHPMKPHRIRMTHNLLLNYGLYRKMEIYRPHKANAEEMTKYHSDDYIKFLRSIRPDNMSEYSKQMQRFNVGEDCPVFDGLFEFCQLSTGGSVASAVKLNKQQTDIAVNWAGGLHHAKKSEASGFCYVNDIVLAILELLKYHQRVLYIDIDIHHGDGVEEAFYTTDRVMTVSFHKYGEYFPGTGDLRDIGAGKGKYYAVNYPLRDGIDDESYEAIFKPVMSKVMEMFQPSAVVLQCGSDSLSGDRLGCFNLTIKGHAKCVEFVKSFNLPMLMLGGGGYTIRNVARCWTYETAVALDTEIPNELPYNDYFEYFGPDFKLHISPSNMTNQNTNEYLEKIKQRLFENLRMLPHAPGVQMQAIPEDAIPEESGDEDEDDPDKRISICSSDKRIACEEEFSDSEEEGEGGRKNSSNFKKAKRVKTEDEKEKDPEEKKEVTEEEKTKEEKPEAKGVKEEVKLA

As a reminder, the half-life is the time in which the quantity being followed falls by half. A higher half-life goes with slow loss. For orientation: clearance means the volume of plasma or blood freed of the substance per unit of time. Read a low clearance as inefficient removal. The term IC50 denotes the concentration that gives 50% inhibition. The bioavailability is the share of a dose that reaches the circulation, judged against a reference dose that is usually intravenous. A higher bioavailability goes with good availability. Take `NS(=O)(=O)NCCCC[C@H](NC(=O)OCc1ccccc1)c1nc2cc(-c3cccs3)ccc2[nH]1`: the half-life is 5.7 h in data set [1] and 1.2 h in data set [5]. Also, the Stability entry in [2] and in [11] was “Stable” throughout. The results for the clearance in data set [3] and in [12] were 6.83 mL/min/kg and 8.5 mL/min/kg, respectively. Also, the Vd in data set [4] stood at 0.03 L/kg. Moreover, the IC50 in [6] turned out to be 480 nM; in data set [8] it was 620 nM; in data set [10], 200 nM. For the same compound, the results for the bioavailability in data set [7] and in data set [9] were 0.5% and 6%, respectively.
